# The list is not random: actives were taken first. Their share in the collection is about 2.1%.
# Xi reactivation: activators of inactive X chromosome reactivation, primary screen, imaging, XiGFP fibroblasts, GFP high-content imaging, set 2. activation, % at 7.58 µM. 360,000 tested, 0.055% active. XiGFP mouse fibroblasts, % GFP-positive cells imaging, 3 d; cells co-treated with 5-aza-dC sensitizer; scaled so ellipticine positive control = 100%. AID 743238, 2013;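 active means mean normalized replicate activation at least 10% and every replicate at or above 10%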;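 further: 0% = median of on-plate neutral control wells and 100% = ellipticine 6 µM median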
#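 System: 68-5-11 XiGFP fibroblast line; Timing: 3 days compound exposure; Compound dosing: one concentration, pinned; Benchmarks: positive control ellipticine, 6 µM final; Buffer or medium: DMEM containing 5-aza-dC.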
# C2C12 statin: suppressors of statin myotoxicity in C2C12 myotubes, primary screen, cell-based, single point, plate reader | C2C12 myotubes + simvastatin, ATP luminescence, 48 h; scaled: DMSO 0, geranylgeraniol control 100 | rescue of ATP level, % at 7.49 µM | 330,000 tested, 0.78% active;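 active means mean ATP rescue above about 67%, or every replicate alone reaching that limit, limit read from the data, passing the limit was not always enough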;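 further: myotubes were challenged with 10 µM simvastatin during compound exposure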
# DENV2 CPE rescue: inhibitors of DENV2 cytopathic effect, primary screen, cell-based, plate reader, single concentration. 350,000 tested, 1.7% active. CPE inhibition, % at 9.99 µM. DENV2-infected cells, cytopathic effect rescue; in the data active means CPE inhibition above about 20%, passing the limit was not always enough; tested in BHK-21 cells;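 further: 0% = median of neutral control wells and 100% = median of positive control wells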
# Cneo AK release: Cryptococcus neoformans cell lysis inducers, primary screen, AK release luminescence, single concentration. C. neoformans lysis, adenylate kinase release luminescence, 4 h; normalised: neutral wells 0, clomiphene wells 100. lysis activity, % at 15 µM. 360,000 tested, 0.2% active;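 active means mean lysis activity across replicates of at least 80%, whatever share of replicates individually reach that level; inactive means mean lysis activity below 80%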
#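 Material – log-phase Cryptococcus neoformans yeast cells · Input – 5 × 10^6 yeast cells/mL · Medium – fresh YPD growth medium · Doses – single compound concentration per well · Timing – static 4 h at 37 °C with compound, 1 h detection · Detection – adenylate kinase release luminescence · Read-out – signal increase indicating cell lysis · Control set – Clomiphene as positive lysis control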
# The depositor's hits bear a star; / = not tested or not shown.
SMILES,Xi reactivation,C2C12 statin,DENV2 CPE rescue,Cneo AK release
COCCNC(=O)[C@H]1[C@H](CO)[C@H]2Cn3c(cccc3=O)[C@@H]1N2Cc1cc(F)ccc1F,0.7,-1.7,39.8*,1.6
COc1ccc(S(=O)(=O)N2CCCC2)cc1Br,0.0,6.1,-1.6,-0.6
C[C@H](CO)N1C[C@H](C)[C@H](CN(C)C(=O)CCC(F)(F)F)OCCCC[C@H](C)Oc2ccc(NC(=O)c3ccccc3)cc2C1=O,0.2,/,21.0*,-2.7
C[C@@H]1CN([C@H](C)CO)C(=O)c2cc(NC(=O)CCCCCC(=O)Nc3ccccc3N)ccc2O[C@H]1CN(C)S(=O)(=O)c1cn(C)cn1,0.2,/,-18.9,/
O=C(NCc1ccc(F)cc1)c1cccc(S(=O)(=O)N2CCCC2)c1,/,13.1,/,2.4
O=C1c2ccccc2/C(=C\c2ccc(Br)s2)N1c1ccccc1,0.0,17.3,-4.0,-2.3
COc1ccc2c3c(n(C)c2c1)[C@@H](CO)N(S(C)(=O)=O)CC31CCN(CC2CCCC2)CC1,0.2,/,56.3*,/
CCO[C@H]1OC(C(=O)O)=C[C@@H](c2ccc3c(c2)OCO3)[C@@H]1CCCO,0.1,16.7,23.8*,-0.6
CCC(=O)Nc1cc(C(=O)OCc2ccc(C(=O)Oc3ccccc3)cc2)ccc1C,0.0,-1.2,82.0*,/
CCN1/C(=C/C=C/c2oc3ccc(-c4ccccc4)cc3[n+]2CC)Oc2ccc(-c3ccccc3)cc21,102.6*,-97.3,-2.8,-7.5
S=C1N(c2ccccc2)C(c2ccc(Cl)cc2)N2CCCN12 (stereo not given),/,-0.4,/,0.8
CCOC(=O)c1c(-c2ccc(-c3ccccc3)cc2)csc1NC(=O)CNCCN(C)C,1.8,-6.5,16.8,85.1*
C[C@H](CO)N1C[C@H](C)[C@@H](CN(C)S(C)(=O)=O)Oc2ccc(NC(=O)Cc3ccccc3)cc2CC1=O,0.1,4.0,23.1*,6.9
CCC(=O)N1CC2(C1)[C@@H](c1ccc(-c3ccccc3C)cc1)[C@@H](CO)N2C(C)=O,0.1,/,-5.7,/
Cc1ccc(S(=O)(=O)N(C)C[C@@H]2OCCCC[C@@H](C)Oc3ccc(NC(=O)Nc4cccc5ccccc45)cc3C(=O)N([C@@H](C)CO)C[C@@H]2C)cc1,0.1,/,-10.8,0.1
CCCc1nc2ccc(C(=O)OC)cn2c1Cc1ccccc1OC,0.3,/,0.4,/
Cc1ccc([N+](=O)[O-])cc1NC(=O)/C=C/C(=O)O,0.2,12.7,6.8,-0.3
CN(C)CCCNC(=O)C[C@@H]1CC[C@H]2[C@H](COc3ccc(NC(=O)NC4CCCC4)cc3C(=O)N2C)O1,0.4,-30.3,16.3,1.6
O=C(COC(=O)Cc1ccccc1F)NCc1ccc(Cl)cc1,0.1,100.4*,3.8,0.0
CC(C)(C)C1CCC(=O)N(CCOc2ccccc2)CC1 (stereo not given),0.0,-1.9,65.9*,-1.5
CN1C(=O)c2cc(NS(C)(=O)=O)ccc2OC[C@H]2O[C@@H](CC(=O)O)CC[C@@H]21,0.2,-6.0,-4.2,4.8
COc1ccc(CC(=O)NC(=S)Nc2cccc(C)c2)cc1,0.3,/,-1.0,/
CNC[C@@H]1Oc2c(NC(=O)Nc3c(C)noc3C)cccc2C(=O)N([C@@H](C)CO)C[C@H]1C,-0.3,7.2,16.0,10.2
COc1ccc(OC)c(C(c2nnnn2Cc2ccccc2)N2CCC(C(N)=O)CC2)c1 (stereo not given),/,-1.2,/,-2.4
C[C@H](CO)N1C[C@H](C)[C@@H](CN(C)C(=O)Nc2cccc3ccccc23)OCCCC[C@H](C)Oc2ccc(NC(=O)NC3CCCCC3)cc2C1=O,0.0,/,113.0*,-7.7
SMILES,Xi reactivation,C2C12 statin,DENV2 CPE rescue,Cneo AK release
Cc1cc(NC(=O)CSCC(=O)Nc2nc3ccccc3s2)no1,-0.1,-3.4,44.9*,1.0
CCCNC(=O)N1[C@H](CO)[C@H](c2ccccc2-c2ccccc2)[C@@H]1C#N,0.3,/,108.7*,/
C[C@@H]1CCCCO[C@H](CN(C)Cc2ccc(Cl)c(Cl)c2)[C@@H](C)CN([C@@H](C)CO)C(=O)c2cc(NS(=O)(=O)c3ccccc3)ccc2O1,/,/,24.2*,-2.2
Cc1noc(C)c1S(=O)(=O)Nc1ccc2c(c1)C(=O)N([C@@H](C)CO)C[C@H](C)[C@H](CN(C)Cc1ccc(C(=O)O)cc1)OCCCC[C@@H](C)O2,0.2,/,49.7*,-1.4
Cc1ccc(C(=O)N(c2ccccn2)C(C)c2ccco2)cc1 (stereo not given),/,-0.2,/,-1.0
COc1ccccc1Nc1ncnc2c1c(C)c(C)n2CCCN(C)C,0.0,3.3,42.0*,0.2
CO/N=C/C(C#N)=C/c1ccc(OC)c(OC)c1,0.0,/,0.3,/
COc1cccc(C(=O)NCC(=O)OCC(=O)C(C)(C)C)c1,0.0,/,-1.8,2.8
C[C@H](CO)N1C[C@H](C)[C@H](CN(C)C(=O)Nc2cccc3ccccc23)OCCCC[C@H](C)Oc2ccc(NC(=O)NC3CCCCC3)cc2C1=O,0.3,/,4.7,-4.1
COc1cc2cc(CCCOC(=O)CCCC(=O)O)oc(=O)c2cc1OC,0.0,-2.4,38.0*,0.6
C[C@@H]1CN([C@@H](C)CO)C(=O)Cc2cc(NC(=O)CCC(F)(F)F)ccc2O[C@H]1CN(C)Cc1ccc(-c2ccccc2)cc1,3.1,27.8,3.7,1.7
O=C1c2ccccc2C(=O)N1OCc1ccc(Cl)cc1,/,68.1*,/,-2.2
Cc1noc(C)c1NC(=O)N(C)C[C@H]1Oc2ccc(NC(=O)Nc3ccc4c(c3)OCO4)cc2CC(=O)N([C@@H](C)CO)C[C@H]1C,-1.0,17.3,-4.4,3.3
O=C(COC(=O)C1CC2C=CC1C2)NCc1ccco1 (stereo not given),/,101.3*,/,4.9
Cc1ccc(S(=O)(=O)Nc2ccc3c(c2)CC(=O)N([C@@H](C)CO)C[C@H](C)[C@@H](CN(C)C(=O)Nc2ccc4c(c2)OCO4)O3)cc1,-0.5,10.9,3.5,-2.9
CCOC(=O)c1c(NC(=O)CSc2nnc(C)s2)sc2c1CCCCC2,/,/,/,3.9
CCC(=O)N1CCN(c2ccc(NC(=O)c3ccc([N+](=O)[O-])o3)cc2)CC1,0.3,/,4.0,/
O=C(NC1CCCCC1)N1CC2(C1)[C@H](c1ccccc1)[C@H](CO)N2CC1CC1,0.0,/,-9.0,/
O=C(NCC1CCCN1S(=O)(=O)c1cccs1)C(=O)Nc1ccccc1 (stereo not given),0.0,-0.3,8.4,-6.1
CCOC(=O)c1cncc(NC(=O)c2ccccc2)c1,/,95.4*,/,-2.6
CCCCOC(=O)CCN1C(=O)/C(=C2\SC(=S)N(CCC(=O)OCCCC)C2=O)SC1=S,0.1,8.9,75.0*,-3.1
CCn1cc(C(=O)NC(C)CCc2ccccc2)c(=O)c2cc(S(=O)(=O)N(C)C)ccc21 (stereo not given),0.4,-12.5,50.6*,-1.0
